Measured values from ChEMBL document CHEMBL5532752, “Integrating a quinone substructure into histone deacetylase inhibitors to cope with Alzheimer's disease and cancer” (RSC Med Chem, 2024).

Test system: SH-SY5Y
Experiment: Cytotoxicity against human SH-SY5Y cells assessed as cell viability at 100 uM incubated for 24 to 72 hrs by MUH reagent based spectrophotometric analysis
Format: functional
Details: time 24-72 hrs, read-out: Activity
How it was run: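 SH-SY5Y in DMEM/10% FBS seeded 0.75 × 10⁴ cells/well, after 24 h treated with 0.1–100 μM for 24, 48 or 72 h. Washed, incubated with MUH 0.01 mg/mL in PBS 30 min at 37 °C in the dark; fluorescence ex 330/em 450 nm, normalized to untreated cells. IC50 by nonlinear regression, log(inhibitor) vs normalized response.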

Compound `CC1=C(NCCCCNC(=O)CS)C(=O)c2ccccc2C1=O` has a viability at 100 µM of 70%.
